Data from ChEMBL document CHEMBL1124779, “Synthesis and antitumor activity of 1-[[(dialkylamino)alkyl]amino]-4-methyl-5H-pyrido[4,3-b]benzo[e]- and -benzo[g])indoles. A new class of antineoplastic agents” (1990).
≈ marks a conversion by molar mass, not a printed value.

Assays:
[1] = Tested for cytotoxicity in the multiple tumor disk diffusion soft agar assay at the dose of 15 ug/disk against solid tumor PO3; U = […]; format: functional, Mus musculus
Method in brief: (§1)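 Soft agar disk diffusion: bottom layer 0.8% noble agar, top layer 0.47% noble agar, both in 1:1 CMRL-Fischer medium with 11% horse serum. Top layer seeded with 5×10^3 L1210 cells or 10^6 solid tumor cells (C38, PO3). Drug applied on a dried 6-mm filter-paper disk. Incubation 7-11 days. Inhibition zone measured by inverted microscope, in units (1 unit = 30 μm).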

[2] = tested on: L1210; assay: Tested for cytotoxicity in the multiple tumor disk diffusion soft agar assay at the dose of 15 ug/disk against leukemia L1210; range is 290-350; format: functional, Mus musculus; method in brief: as §1
[3] = tested on: P388; assay: In vivo T/C (survival time treated/survival time control x 100) was determined against P388 leukemia cells at 40 mg/Kg; format: functional, Mus musculus
Method in brief: (§2)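 B6D2 F1 mice, at least five per group, were inoculated ip on day 0 with 10^6 viable P388 cells (25 mL/kg). Compounds were dissolved in distilled water and given ip (25 mL/kg) daily on days 1–4. Mortality was checked daily, with necropsy of dead animals. T/C×100 was median survival, treated versus control. Survivors beyond 50 days counted as cured and were excluded from the median.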

[4] = tested on: P388; assay: In vitro cytotoxicity was determined against P388 leukemia cells; format: functional; settings: Mus musculus, read-out: ID50 (the source's name)
Method in brief: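 P388 cells in exponential growth, RPMI 1640 with 2 mM glutamine, 10 μM 2-mercaptoethanol and 10% FCS, 5% CO2, 37 °C. Cells at 10^5 cells/mL. Drugs in distilled water added on day 0. Cells counted by Coulter counter after 96 h. ID50 (μg/mL, 50% inhibition of proliferation) estimated by regression of concentration/response data.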

[5] = tested on: L1210; assay: Tested for cytotoxicity in the multiple tumor disk diffusion soft agar assay at the dose of 15 ug/disk against leukemia L1210; U = 32 uM; format: functional, Mus musculus; method in brief: as §1
[6] = Tested for cytotoxicity in the multiple tumor disk diffusion soft agar assay at the dose of 15 ug/disk against solid tumor C38; U = 32 uM; format: functional, Mus musculus; method in brief: as §1
[7] = tested on: Mus musculus; assay: Tested for the change in body weight between day1 and 7 for murine solid tumor model MA 16/C early stage that is subcutaneously implanted by the intravenous treatment at the dose of 5 mg/kg in 1-4 schedule; format: functional
Method in brief: (§3)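 Mice given sc 1 mm³ tumor fragment: C26 in CD2F1 mice, MA 16/C in C3H mice (tumors passaged in strain of origin), 10 per group. Drug given iv days 1–4 at 10 mL/kg. Animals weighed daily and watched for toxicity. Body-weight change taken from day 1 to day 7. Killed day 14 (C26) or 15 (MA 16/C).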

[8] = tested on: Mus musculus; assay: Tested for medium tumor weight of treated /control animals x 100 (% T/C) for murine solid tumor model MA 16/C early stage that is subcutaneously implanted by the intravenous treatment at the dose of 5 mg/kg in 1-4 schedule; format: functional
Method in brief: (§4)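 sc implant of 1 mm³ tumor fragment. MA 16/C in C3H mice, B16 in C57BL/6 mice, C26 in CD2F1 mice; 10 per group. iv dosing on days 1-4 at 10 mL/kg. Mice weighed daily. Killed day 14 (C26) or day 15 (MA 16/C, B16) and tumors weighed. T/C×100 from median tumor weight, treated vs control. Body weight change taken from day 1 to 7.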

[9] = Tested for medium tumor weight of treated /control animals x 100 (% T/C) for murine solid tumor model B16 early stage that is subcutaneously implanted by the intravenous treatment at the dose of 5 mg/kg in 1-4 schedule; format: functional, Mus musculus; method in brief: as §4
[10] = tested on: Mus musculus; assay: Tested for medium tumor weight of treated /control animals x 100 (% T/C) for murine solid tumor model C26 early stage that is subcutaneously implanted by the intravenous treatment at the dose of 10 mg/kg in 1-4 schedule; format: functional; method in brief: as §4
[11] = Tested for the change in body weight between day1 and 7 for murine solid tumor model B16 early stage that is subcutaneously implanted by the intravenous treatment at the dose of 5 mg/kg in 1-4 schedule; format: functional, Mus musculus; method in brief: as §4
[12] = tested on: Mus musculus; assay: Tested for the change in body weight between day1 and 7 for murine solid tumor model C26 early stage that is subcutaneously implanted by the intravenous treatment at the dose of 10 mg/kg in 1-4 schedule; format: functional; method in brief: as §4
[13] = tested on: L1210; assay: Tested for cytotoxicity in the multiple tumor disk diffusion soft agar assay at the dose of 15 ug/disk against leukemia L1210; range is 475-600; format: functional, Mus musculus; method in brief: as §1
[14] = Cytotoxicity in the multiple tumor disk diffusion soft agar assay at the dose of 15 ug/disk against solid tumor PO3; format: functional, Mus musculus; method in brief: as §1
[15] = tested on: L1210; assay: Cytotoxicity in the multiple tumor disk diffusion soft agar assay at the dose of 15 ug/disk against leukemia L1210; format: functional, Mus musculus; method in brief: as §1
[16] = Tested for cytotoxicity in the multiple tumor disk diffusion soft agar assay at the dose of 15 ug/disk against solid tumor C38; range is 450-525; format: functional, Mus musculus; method in brief: as §1
[17] = Cytotoxicity in the multiple tumor disk diffusion soft agar assay at the dose of 15 ug/disk against solid tumor C38.; format: functional, Mus musculus; method in brief: as §1
[18] = tested on: L1210; assay: Tested for cytotoxicity in the multiple tumor disk diffusion soft agar assay at the dose of 15 ug/disk against leukemia L1210; range is 450-500; format: functional, Mus musculus; method in brief: as §1
[19] = tested on: L1210; assay: Tested for cytotoxicity in the multiple tumor disk diffusion soft agar assay at the dose of 15 ug/disk against leukemia L1210; range is 500-580; format: functional, Mus musculus; method in brief: as §1
[20] = tested on: P388; assay: In vivo T/C (survival time treated/survival time control x 100) was determined against P388 leukemia cells at 10 mg/Kg; format: functional, Mus musculus; method in brief: as §2
[21] = tested on: Mus musculus; assay: Tested for the change in body weight between day1 and 7 for murine solid tumor model 3LL early stage that is intramuscularly implanted by the intravenous treatment at the dose of 2.5 mg/kg in 1-4 schedule
[22] = tested on: Mus musculus; assay: Tested for medium tumor weight of treated /control animals x 100 (% T/C) for murine solid tumor model MA 16/C early stage that is subcutaneously implanted by the intravenous treatment at the dose of 2.5 mg/kg in 1-4 schedule; format: functional; method in brief: as §4
[23] = tested on: Mus musculus; assay: Tested for the change in body weight between day1 and 7 for murine solid tumor model C26 early stage that is subcutaneously implanted by the intravenous treatment at the dose of 2.5 mg/kg in 1-4 schedule; format: functional; method in brief: as §3
[24] = tested on: Mus musculus; assay: Tested for medium tumor weight of treated /control animals x 100 (% T/C) for murine solid tumor model 3LL advanced stage that is subcutaneously implanted by the intravenous treatment at the dose of 2.5 mg/kg in 1-4 schedule; format: functional
[25] = tested on: Mus musculus; assay: Tested for the change in body weight between day1 and 7 for murine solid tumor model B16 early stage that is subcutaneously implanted by the intravenous treatment at the dose of 1.25 mg/kg in 1-4 schedule; format: functional; method in brief: as §4
[26] = tested on: Mus musculus; assay: Tested for medium tumor weight of treated /control animals x 100 (% T/C) for murine solid tumor model C26 early stage that is subcutaneously implanted by the intravenous treatment at the dose of 2.5 mg/kg in 1-4 schedule; format: functional; method in brief: as §4
[27] = tested on: Mus musculus; assay: Tested for mean number of metastases in treated/control animals x 100 (% T/C) for murine solid tumor model 3LL early stage that is intramuscularly implanted by the intravenous treatment at the dose of 2.5 mg/kg in 1-4 schedule
[28] = tested on: Mus musculus; assay: Tested for the change in body weight between day1 and 14 for murine solid tumor model 3LL advanced stage that is intramuscularly implanted by the intravenous treatment at the dose of 2.5 mg/kg in 7-10 schedule
[29] = tested on: Mus musculus; assay: Tested for medium tumor weight of treated /control animals x 100 (% T/C) for murine solid tumor model B16 early stage that is subcutaneously implanted by the intravenous treatment at the dose of 1.25 mg/kg in 1-4 schedule; format: functional; method in brief: as §4
[30] = tested on: Mus musculus; assay: In vivo total number of survivors was determined against L1210 Leukemia cells out of 8 mouse at 50 day; format: functional, Leukemia cell
Method in brief: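 B6D2 F1 mice, at least five per group, were inoculated ip on day 0 with 10^5 viable L1210 cells (25 mL/kg). Compounds were dissolved in distilled water and given ip (25 mL/kg) on days 1–4. Deaths were checked daily, with necropsy to separate tumor from toxic death. T/C×100 was median survival of treated over controls. Mice surviving over 50 days counted as cured and were excluded from the median.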

[31] = tested on: Mus musculus; assay: Tested for the change in body weight between day1 and 7 for murine solid tumor model MA 16/C early stage that is subcutaneously implanted by the intravenous treatment at the dose of 2.5 mg/kg in 1-4 schedule; format: functional; method in brief: as §3

## COc1cccc2c1ccc1c3c(NCCCN(C)C)ncc(C)c3n(C)c21
[1]
  Cytotoxicity: 275 U
[2]
  Cytotoxicity: 290 U
[3]
  T/C x100: 130
[4]
  IC50: 0.75 µg/mL (≈ 1.99 µM)
[5]
  Cytotoxicity: 375 U
[6]
  Cytotoxicity: 675 U

## CCN(CC)CCCNc1nccc2c(C)c3[nH]c4ccncc4c3cc12 [PAZELLIPTINE]
[7]
  Change in weight: -1.5 g
[8]
  T/C: 45%
[9]
  T/C: 10%
[10]
  T/C: 10%
[11]
  Change in weight: -0.5 g
[12]
  Change in weight: -1.5 g

## Cc1cnc(NCCCN(C)C)c2c3c4ccccc4ccc3n(C)c12
[13]
  Cytotoxicity: 475 U
[14]
  Cytotoxicity: 550 U
[3]
  T/C x100: 164
[15]
  Cytotoxicity: 425 U
[4]
  IC50: 0.05 µg/mL (≈ 0.144 µM)
[16]
  Cytotoxicity: 450 U

## CCN(CC)CCCNc1ncc(C)c2c1c1c3ccc(OC)cc3ccc1n2C
[14]
  Cytotoxicity: 375 U
[17]
  Cytotoxicity: 325 U
[3]
  T/C x100: 143
[15]
  Cytotoxicity: 400 U
[4]
  IC50: 0.75 µg/mL (≈ 1.85 µM)
[18]
  Cytotoxicity: 450 U

## Cc1cnc(NCCCN(C)C)c2c3ccc4ccccc4c3n(C)c12
[1]
  Cytotoxicity: 325 U
[15]
  Cytotoxicity: 450 U
[4]
  IC50: 0.375 µg/mL (≈ 1.08 µM)
[19]
  Cytotoxicity: 500 U
[20]
  T/C x100: 119
[6]
  Cytotoxicity: 480 U

## CCN(CC)CCCNc1nccc2c(C)c3[nH]c4ccc(OC)cc4c3c(C)c12 [RETELLIPTINE]
[21]
  Change in weight: -1.4 g
[22]
  T/C: 4%
[23]
  Change in weight: -2.1 g
[24]
  T/C: 40%
[25]
  Change in weight: 1 g
[26]
  T/C: 0%
[27]
  T/C: 0%
[28]
  Change in weight: 0 g
[29]
  T/C: 26%
[30]
  Survivors: 3
[31]
  Change in weight: -2.2 g
